Source: PubChem BioAssay
The list is not random: actives were taken first. Their share in the collection is about 3.7%.
KCNK9 inh = human KCNK9 channel inhibition. hit rate 1.2% among 310,000. AID 488922. HEK293 KCNK9, FluxOR thallium flux fluorescence; stronger effect = lower value. B-score at 10 µM;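 active means ratio B-score over 3 SD below the library mean, with starting fluorescence within 5 SD of its mean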;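 further: negative B-score means less thallium flux so channel inhibition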
KCNQ1 pot = potentiators or activators of human KCNQ1 potassium channel; P51787; CHO-K1 KCNQ1, thallium flux FluxOR fluorescence; stronger effect = higher value; B-score at 10 µM; hit rate 0.35% among 310,000; AID 2648;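 active means fluorescence ratio B-score, a plate-corrected score, at least three library SD, with initial intensity B-score within 5 SD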
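assay system = CHO-K1 cells stably expressing KCNQ1 | medium = assay buffer, equal DMSO in all wells | timing = 37 °C overnight plating, 90-min dark dye load, 20-min compound pretreatment | measured by = kinetic FluxOR thallium fluorescence, 10-s 1-Hz baseline, 110-s post-stimulus read | measure = fluorescence change relative to baseline, converted to B score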
KCNK3 block = human KCNK3 channel inhibition, primary screen; AID 602410; B-score at 10 µM; hit rate 0.84% among 340,000; O14649; CHO-KCNK3 thallium flux, FluxOR fluorescence; stronger effect = lower value;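 active means B-score under library mean minus 4 SD, starting fluorescence ratio at most library mean plus 5 SD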;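 further: more negative B-score means stronger inhibition of thallium flux through KCNK3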
Target sequence (O14649 whole entry, looked up): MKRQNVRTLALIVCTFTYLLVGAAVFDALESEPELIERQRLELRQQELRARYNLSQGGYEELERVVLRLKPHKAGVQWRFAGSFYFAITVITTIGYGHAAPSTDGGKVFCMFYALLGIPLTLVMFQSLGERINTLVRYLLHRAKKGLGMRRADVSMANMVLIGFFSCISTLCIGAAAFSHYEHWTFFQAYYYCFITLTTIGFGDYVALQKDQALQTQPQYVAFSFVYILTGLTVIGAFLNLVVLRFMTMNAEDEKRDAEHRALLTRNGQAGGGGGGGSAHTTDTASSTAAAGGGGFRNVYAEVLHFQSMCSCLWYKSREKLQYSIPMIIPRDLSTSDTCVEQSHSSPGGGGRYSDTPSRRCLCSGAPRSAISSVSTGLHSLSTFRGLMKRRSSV
KCNQ1 block = blocks the human KCNQ1 potassium channel; P51787; CHO-K1 KCNQ1, FluxOR thallium flux fluorescence; stronger effect = higher value; B-score at 10 µM; hit rate 1.3% among 310,000; AID 2642;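 active means compounds whose thallium flux B-score, printed positive for inhibition, exceeds three library SD while starting fluorescence stays within three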;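 further: channel opened by potassium depolarization with thallium stimulus after 20 min compound exposure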
hERG protect = shields human hERG channel from block by proarrhythmic agents | CHO-hERG, FluxOR thallium flux, dofetilide IC70 present | activation (rescue from dofetilide block), less the hit threshold, % at 10 µM | hit rate 0.51% among 310,000;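 active means activation above the mean of controls blocked by dofetilide plus 5 SD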;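 further: thallium influx through hERG after potassium depolarization seen as dye fluorescence rise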
Kir21 inh = inhibitors of mouse Kir2.1 inward-rectifier potassium channel; HEK293-Kir2.1, FluxOR thallium flux fluorescence; stronger effect = lower value; B-score at 10 µM; hit rate 0.85% among 310,000; AID 1672;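 active means fluorescence ratio B-score at or below minus 3 SD of library scores, with starting-brightness B-score within 2 SD, cut at about -4.2 in these data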;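 further: channel flux triggered by added potassium and thallium sulfate stimulus; B-score of peak minus minimum fluorescence over baseline after thallium stimulus; more negative B-score means stronger Kir2.1 block with less thallium influx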
KCNK9 block conf = human KCNK9 inhibitor confirmation. hit rate 43% among 4,900. HEK293 KCNK9 cells, FluxOR thallium flux fluorescence. shares compounds with KCNK9 inh. inhibition, % at 10 µM;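 active means thallium signal inhibited by more than 5 SD of the compound-free buffer control wells, on both duplicate plates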;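 further: 0% = assay buffer control wells without compound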
Kir21 sel = mouse Kir2.1 off-target activity of KCNK9 modulators | shares compounds with KCNK9 inh | Kir2.1 cells, FluxOR thallium flux fluorescence | inhibition, % at 10 µM | hit rate 4% among 4,900 | AID 492993;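 active means thallium signal drop more than 5 SD beyond the mean of the no-compound control wells, seen in both duplicate plates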;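 further: signal is fluorescence rise after thallium addition divided by baseline fluorescence; plate controls were assay buffer only for no effect and full block by chlorpromazine control for full effect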
KCNK9 uninduced = second counter-screen for KCNK9 modulators: effect in non-induced cells. shares compounds with KCNK9 inh. non-induced KCNK9-HEK293, FluxOR thallium flux. inhibition, % at 10 µM. hit rate 40% among 4,900. AID 492997;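 active means thallium signal drop beyond 5 SD of the untreated control mean, on both duplicate plates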;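 further: plate controls were buffer only IC0 wells for no effect and SID17386958 at its maximal inhibitory level for full effect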
* marks the source's active call; other numbers are inactive results; i = inactive; . = no result given; ! = not confirmed by another sample.

SMILES | KCNK9 inh | KCNQ1 pot | KCNK3 block | KCNQ1 block | hERG protect | Kir21 inh | KCNK9 block conf | Kir21 sel | KCNK9 uninduced
Cc1cccc(C(=O)Nc2nnc(S(=O)(=O)N(C)Cc3ccco3)s2)c1 | i | i | i | i | -9 | 0.05 | . | . | .
Cn1cc(SCC(=O)N2CCCc3ccccc32)c2ccccc21 | i | i | i | i | -13 | -6.8* | i | 38%* | i
O=C(c1ccc2c(Cl)c3c(nc2c1)CCCC3)N1CCN(c2ccc(F)cc2)CC1 | i | i | i | i | -8 | 0.4 | i | i | i
Cc1ccc(NC(=O)c2oc3ccc(S(=O)(=O)N4CCC5(CC4)OCCO5)cc3c2C)cc1C | i | i | i | i | -23 | -0.36 | . | . | .
COc1ccc(CN(C)C(=O)CSc2nnc(C3CC3)n2C2CC2)cc1 | . | . | i | . | . | . | . | . | .
CCOc1ccccc1N(CC(=O)NCCSc1ccccc1)S(C)(=O)=O | i | i | i | i | -10 | -1.1 | . | . | .
O=C(Nc1cccc(Cl)c1N1CCCC1)c1ccco1 | -9.9* | i | i | i | -8 | 0 | i | i | 29%*
Cc1cccc(N(C(=O)CNC(=O)c2ccco2)C(C(=O)NC2CCCC2)c2ccncc2)c1C (stereo unspecified) | i | i | i | i | -12 | 0.26 | . | . | .
COc1ccccc1NS(=O)(=O)c1ccc(-c2cnc(C3CC3)o2)cc1 | i | i | i | i | -8 | -1.1 | . | . | .
Cn1c(SCC(=O)NCc2ccccc2)ncc(C(=O)Nc2ccccc2)c1=O | i | i | i | i | -4 | -0.5 | . | . | .
OCC1(Cc2ccccc2C(F)(F)F)CCN(Cc2ccc3c(c2)CCO3)CC1 | i | i | i | i | -10 | -2.7 | i | i | i
CCCCCn1c(=O)c(C(=O)c2ccccc2)nc2ccccc21 | -15* | i | i | i | -12 | -1.1 | 46%* | i | 30%*
O=C(CC(Cc1ccccc1)c1ccco1)NC1CCCCC1 (stereo unspecified) | i | i | i | i | -7 | -2.7 | . | . | .
COc1ccc(C(=O)NCc2nnc(SCC(=O)Nc3ccccc3OC)n2C)cc1 | i | i | i | i | -5 | 0.5 | i | i | i
O=C1ON=C(c2ccc(Cl)c([N+](=O)[O-])c2)/C1=C/c1cccc([N+](=O)[O-])c1O | . | . | i | . | . | . | . | . | .
CCOC(=O)N1CCC(n2c(SCC(=O)NCCC3=CCCCC3)nc3ccccc3c2=O)CC1 | i | i | i | i | -21 | 1.8 | i | i | i
COC(=O)c1ccc(C(C(=O)NC2CCCCC2)N(Cc2ccccc2)C(=O)Cc2cccs2)cc1 (stereo unspecified) | i | i | i | i | -8 | -0.95 | . | . | .
CCOC(=O)CSc1nc2c(sc(=S)n2-c2ccccc2OC)c(=O)n1-c1ccccc1OC | -10* | i | i | i | -4 | 2 | i | i | 31%*
CCOC(=O)c1sc2nccc(N(C)C)c2c1N=CNOCc1ccccc1 | . | . | i | . | . | . | . | . | .
Cc1ccc(S(=O)(=O)N2CCCCC2)cc1C(=O)N(C)CC(=O)Nc1ccc(Cl)c(C(F)(F)F)c1 | i | i | i | i | -15 | -0.22 | . | . | .
COc1ccc(Nc2nc(N3CCN(S(C)(=O)=O)CC3)nc3ccccc23)c(OC)c1 | i | i | i | i | -7 | 0.03 | . | . | .
O=C(O)c1ccccc1N/N=C/c1cc(Br)cc(Br)c1O | i | i | i | 6* | -13 | -0.77 | i | i | i
COc1cccc(CNC(=O)COC(=O)c2cccc(S(=O)(=O)N3CCCC3)c2)c1 | . | . | i | . | . | . | . | . | .
CC(C)C(Sc1nc(-c2ccccc2)cc(-c2ccccc2)c1C#N)C(=O)O (stereo unspecified) | i | i | i | i | -11 | 0.1 | i | i | i
NC(=NCCCCCCN=C(N)/N=C(\N)Nc1ccc(Cl)cc1)/N=C(\N)Nc1ccc(Cl)cc1 | -10* | 12*! | i | i | -5 | -0.15 | 50%* | 38%* | i
SMILES | KCNK9 inh | KCNQ1 pot | KCNK3 block | KCNQ1 block | hERG protect | Kir21 inh | KCNK9 block conf | Kir21 sel | KCNK9 uninduced
COc1ccc(OC)c(CN2CCN(Cc3cccc4ccccc34)CC2)c1 | i | i | i | i | -20 | -0.38 | i | i | i
O=C(CSc1ncnc2c1oc1ccccc12)c1cccs1 | i | i | i | i | -2 | 2 | . | . | .
N#C/C(=C\c1ccccc1[N+](=O)[O-])C(=O)NC1CCCCC1 | i | i | i | i | -13 | 0.03 | . | . | .
Cc1ccc(C(=O)N2CCN(c3ncccn3)CC2)cc1S(=O)(=O)N1CCCCC1 | i | i | i | i | -10 | 2.2 | . | . | .
BrC(/C=N/N1CCN(Cc2ccccc2)CC1)=C/c1ccccc1 | i | i | i | i | -11 | 2.1 | i | i | i
CCOC(=O)CSc1nc2c(c(=O)[nH]1)C(C)(CC)Cc1ccccc1-2 (stereo unspecified) | i | i | i | i | -12 | 0.02 | . | . | .
CCCNC(=O)NC(=O)CSc1ccc2c(c1)OCCO2 | . | . | i | . | . | . | . | . | .
COc1ccc(CN(C)CC(=O)NC(=O)NCc2ccccc2)c(OC)c1 | i | i | i | i | -5 | -1.8 | i | i | i
Cc1nnc(NC(=O)c2sc3ccccc3c2Cl)s1 | i | i | i | i | -4 | -1.7 | . | . | .
COc1ccc(S(=O)(=O)N2CCN(C)CC2)cc1NC(=O)c1ccccc1 | i | i | i | i | -7 | 0.14 | . | . | .
COc1cccc(C2=NN(C(=O)c3ccco3)C(O)(C(F)(F)F)C2)c1 (stereo unspecified) | i | i | i | i | -15 | 0.61 | . | . | .
CS(=O)(=O)N(CC(=O)N1CCCC1)c1cc(C(F)(F)F)ccc1Cl | i | i | i | i | -20 | 0.42 | . | . | .
O=C(c1ccccc1)N1CCOC(O)(c2ccccc2)C1c1ccccc1 (stereo unspecified) | . | . | i | . | . | . | . | . | .
COc1ccc(NC(=O)c2nc[nH]c2C(=O)N(C)Cc2ccccc2)cc1 | i | i | i | i | -5 | 0.42 | . | . | .
COc1ccc(/C=C2\SC(=S)N(C(Cc3ccccc3)C(=O)O)C2=O)cc1 (stereo unspecified) | i | i | i | i | -15 | 0.32 | i | i | i
CCc1nnc(SCC(=O)NC2CCCC2)nc1CC | i | i | i | i | -3 | 0 | . | . | .
